Source: ChEMBL document CHEMBL3525987, “Assessment of exposure of metabolites in preclinical species and humans at steady state from the single-dose radiolabeled absorption, distribution, metabolism, and excretion studies: a case study” (Drug Metab Dispos, 2012)

Tests used:
[1] = test system: Homo sapiens; test: AUC(0 to infinity) as total radioactivity in human plasma at 100 mg, po administered as single dose by LC-MS/MS analysis; type: ADME, organism-based; design: dose 100 mg, route oral, dosed compound name [14C]lixivaptan, time infinity; details: in vivo
Outline: (§1)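 Fasted healthy males took one oral 100 mg (200 µCi) [14C]lixivaptan dose. Plasma was drawn from predose to 144 h. Total radioactivity was measured by LSC and converted to ng-equiv/ml via the dose specific activity; lixivaptan by validated LC-MS/MS. Noncompartmental analysis: Cmax observed; kel by log-linear regression; AUC0-t by linear trapezoid; extrapolation as Cest/kel.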

[2] = test system: Rattus norvegicus; test: AUC(0 to t) as total radioactivity in male Sprague-Dawley rat plasma at 10 mg/kg, po administered as single dose via gavage by LC-MS/MS analysis; type: ADME, organism-based; design: dose 10 mg/kg, dosed compound name [14C]lixivaptan, route oral; details: in vivo
Outline: (§2)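 Jugular-cannulated Sprague-Dawley rats (5/gender) were fasted 18 h and gavaged once with 10 mg/kg [14C]lixivaptan suspended in water/pluronic F68. K2EDTA blood was taken at 0.25–168 h, with donor blood replaced from 1 h on. Total radioactivity was read by LSC (ng-equiv/ml) and parent by validated LC-MS/MS. Noncompartmental Cmax, log-linear kel and trapezoidal AUC followed.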

[3] = test system: Rattus norvegicus; test: Tmax as total radioactivity in female Sprague-Dawley rat plasma at 10 mg/kg, po administered as single dose via gavage by LC-MS/MS analysis; type: ADME, organism-based; design: dose 10 mg/kg, dosed compound name [14C]lixivaptan, route oral; details: in vivo
Outline: (§3)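 Jugular-vein cannulated SD rats (5/gender) given gavage [14C]drug 10 mg/kg in pluronic F68/water; K2EDTA blood 0.25-168 h with donor blood replacement. Parent by validated LC-MS/MS, radioactivity by LSC; Tmax observed; t1/2 = 0.693/kel by terminal log-linear regression.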

[4] = Drug recovery in urine of human at […], po administered as single dose measured after 168 hrs by liquid scintillation counting; type: ADME, organism-based; design: dosed compound name [14C]lixivaptan, route oral; details: in vivo
Outline: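 Healthy male volunteers given single oral 100 mg (200 µCi) [14C]drug capsules after ≥10 h fast. Urine at 0-4, 4-8, 8-12, 12-24 h then 24-h intervals; feces as passed, to 168 h. Urine LSC; feces homogenized in water, combusted, LSC; % of dose.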

[5] = test system: Homo sapiens; test: Total drug recovery in human at […], po administered as single dose measured after 168 hrs by liquid scintillation counting; type: ADME, organism-based; design: dosed compound name [14C]lixivaptan, route oral; details: in vivo
Outline: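 Healthy male volunteers given a single 100 mg (200 μCi) oral dose as 2×50-mg capsules with 250 ml water, fasted ≥10 h before and 4 h after dosing. Urine collected at 0-4, 4-8, 8-12, 12-24 h, then every 24 h to 168 h; feces collected as passed to 168 h. Feces homogenized (20% w/w) and combusted; radioactivity measured by LSC.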

[6] = Drug recovery in feces of male Sprague-Dawley rat at 10 mg/kg, po administered as single dose via gavage measured after 168 hrs by liquid scintillation counting; type: ADME, organism-based; design: dose 10 mg/kg, dosed compound name [14C]lixivaptan, route oral; details: in vivo
Outline: (§4)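 Intact SD rats (3/gender) dosed by gavage with [14C]drug 10 mg/kg (10 ml/kg, pluronic F68/water), housed in metabolism cages; urine and feces at 0-8, 8-24 h, then every 24 h to 7 days. Urine counted by LSC; feces homogenized 20% w/w in water, combusted, trapped CO2 counted; cage wash/debris included; % of dose.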

[7] = test system: Rattus norvegicus; test: Drug recovery in cage wash/debris of male Sprague-Dawley rat at 10 mg/kg, po administered as single dose via gavage measured after 168 hrs by liquid scintillation counting; type: ADME, organism-based; design: dose 10 mg/kg, dosed compound name [14C]lixivaptan, route oral; details: in vivo; outline: as §4
[8] = Drug recovery in bile of bile duct-cannulated male Sprague-Dawley rat at 10 mg/kg, po administered as single dose via gavage measured from 0 to 48 hrs by liquid scintillation counting; type: ADME, organism-based; design: dose 10 mg/kg, dosed compound name [14C]lixivaptan, route oral; details: in vivo
Outline: (§5)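 Bile-duct cannulated SD rats (n=5) got single gavage of [14C]drug 10 mg/kg as pluronic F68/water suspension. Bile collected on wet ice at 0-4, 4-8, 8-24, 24-48 h; drinking water supplemented with bile salts and electrolytes. Duplicate aliquots counted by liquid scintillation; expressed as % of dose.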

[9] = Drug recovery in bile of bile duct-cannulated female Sprague-Dawley rat at 10 mg/kg, po administered as single dose via gavage measured 0 to 48 hrs by liquid scintillation counting; type: ADME, organism-based; design: dose 10 mg/kg, dosed compound name [14C]lixivaptan, route oral; details: in vivo; outline: as §5
[10] = test system: Homo sapiens; test: AUC (0 to 24 hrs) in human at 100 mg, po administered as single dose; type: ADME, organism-based, Plasma; design: time < 24 hr, dose 100 mg, route oral, dosed compound name [14C]lixivaptan; details: in vivo
Outline: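 Healthy young men fasted 10 h and took one oral dose of [14C]lixivaptan, 100 mg (200 µCi) as two capsules with water, eating 4 h later. Plasma from each subject at 0.5, 2, 4, 8, 12, 24 and 36 h was acetonitrile-extracted and profiled by C18 radio-HPLC (formic acid/acetonitrile gradient) with flow detection. Component concentrations were % of radioactivity × total plasma radioactivity, giving AUC0-24 in ng-equiv.h/ml.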

[11] = Drug recovery in feces of male beagle dog at 10 mg/kg, po administered as single dose via gavage measured after 168 hrs by liquid scintillation counting; type: ADME, organism-based, Canis lupus familiaris; design: dose 10 mg/kg, dosed compound name [14C]lixivaptan, route oral; details: in vivo
Outline: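 Four male beagles got 10 mg/kg (2 ml/kg) [14C]drug suspension (5.0 mg/ml, pluronic F68/water, 1.04 µCi/mg) by gavage. Urine and feces collected over dry ice at 0-8, 8-24 h, then every 24 h to 7 days; urine by LSC, fecal homogenates combusted then LSC; cage wash/debris included; % of dose.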

[12] = test system: Homo sapiens; test: AUC(0 to t) as total radioactivity in human plasma at 100 mg, po administered as single dose by LC-MS/MS analysis; type: ADME, organism-based; design: dosed compound name [14C]lixivaptan; details: in vivo; outline: as §1
[13] = test system: Rattus norvegicus; test: Tmax as total radioactivity in male Sprague-Dawley rat plasma at 10 mg/kg, po administered as single dose via gavage by LC-MS/MS analysis; type: ADME, organism-based; design: dose 10 mg/kg, dosed compound name [14C]lixivaptan, route oral; details: in vivo; outline: as §3
[14] = test system: Rattus norvegicus; test: Cmax as total radioactivity in female Sprague-Dawley rat plasma at 10 mg/kg, po administered as single dose; type: ADME, organism-based; design: dose 10 mg/kg, dosed compound name [14C]lixivaptan, route oral; details: in vivo; outline: as §2
[15] = Retention time of the compound by HPLC analysis; type: physicochemical; design: dosed compound name [14C]lixivaptan
[16] = test system: Homo sapiens; test: Drug level in human plasma at 100 mg, po administered as single dose measured after 2 hrs by liquid scintillation counting; type: ADME, organism-based; design: dosed compound name [14C]lixivaptan; details: in vivo
Outline: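 Healthy male volunteers fasted ≥10 h, given single oral 100 mg (200 µCi) [14C]drug as two 50-mg capsules with 250 ml water. Plasma (from ~50 ml blood) at 0.5, 2, 4, 8, 12, 24, 36 h, profiled per subject. Acetonitrile extraction, C18 radio-HPLC with 0.2% formic acid acetonitrile/water gradient, on-line radioactivity detection as % plasma radioactivity; ng-equiv/ml from % × total radioactivity.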

[17] = test system: Canis familiaris; test: Drug level in beagle dog plasma at 10 mg/kg, po administered as single dose measured after 8 hrs by liquid scintillation counting; type: ADME, organism-based, Canis lupus familiaris; design: dose 10 mg/kg, dosed compound name [14C]lixivaptan, route oral; details: in vivo
Outline: (§6)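 Four male beagles fasted 18 h were gavaged once with [14C]lixivaptan at 10 mg/kg (2 ml/kg). The 5.0 mg/ml suspension was in deionized water with pluronic F68 (1.04 µCi/mg). Jugular K2EDTA plasma was taken at 2, 8 and 24 h and extracted twice with 2 volumes of acetonitrile. Profiling used C18 radio-HPLC (ammonium formate/acetonitrile gradient) with on-line flow scintillation detection. Each peak is reported as percent of plasma radioactivity.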

[18] = test system: Canis familiaris; test: Drug level in beagle dog plasma at 10 mg/kg, po administered as single dose measured after 24 hrs by liquid scintillation counting; type: ADME, organism-based, Canis lupus familiaris; design: dose 10 mg/kg, dosed compound name [14C]lixivaptan, route oral; details: in vivo; outline: as §6

AUC [1]: 26200 ng.Eq.hr/ml | AUCt [2]: 65700 ng.Eq.hr/ml | Tmax [3]: 1.4 h | Radiolabel recovery [4]: 20.5% | Radiolabel recovery [5]: 84.2% | Radiolabel recovery [6]: 91% | Radiolabel recovery [7]: 2.2% | Radiolabel recovery [8]: 65.4% | Radiolabel recovery [9]: 70.5% | AUC [10]: 1860 ng.Eq.hr/ml | Radiolabel recovery [11]: 83.1% | AUCt [12]: 24700 ng.Eq.hr/ml | Tmax [13]: 3.2 h | Cmax [14]: 1960 ngequiv/ml | Retention_time [15]: 34.3 min | Compound recovery [16]: 13.4% | Compound recovery [17]: 14.9% | Compound recovery [18]: 7.4%
SMILES: Cc1ccc(F)cc1[14C](=O)Nc1ccc(C(=O)N2Cc3cccn3Cc3ccccc32)c(Cl)c1
